This is an account of results in paper PMC10720030 (ACS Omega, 2023).

Assay [1] concerns breast MCF-7 cancer cells. In words: Cytotoxicity using the MTT assay, MCF-7. Conditions: for inhibition at 100 µM: read-out: % of cell inhibition ± SD at [100 μM], MCF7. Format: cell-based. The gist of the method:
(§1)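 MTT viability; cells grown with 10% FBS and 1% penicillin–streptomycin, exposed next day to five concentrations (0.01, 0.1, 1, 10, 100) for 48 h. MTT dye added for 3 h, then viability calculated against untreated control. IC50 taken from dose–response curve; mean ± SD of three independent triplicates (n = 3).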
A general note: Formazan colour is commonly taken as a measure of viable cells.

A further assay relates to liver HepG2 cancer cells. Kind of assay: Cytotoxicity using the MTT assay, HepG2. The format is cell-based. The conditions noted are these: for inhibition at 100 µM: read-out: % of cell inhibition ± SD at [100 μM], HepG2. The gist of the method:
as §1

A further assay concerns the target PIM-1 kinase (Homo sapiens, UniProt P11309). Kind of assay: PIM-1 kinase inhibitory assay. The conditions noted are these: for % of kinase inhibition, PIM-1 kinase: concentration not given. The format is biochemical.
The next assay has as its system MCF-7. Conditions: read-out: IC50 against MCF-7; cited from earlier work.
Assay [2] concerns MCF-7 cells. In words: Annexin V/PI staining flow cytometry. The format is cell-based. The conditions noted are these: MCF-7, treated at IC50, 48 h. (A flow cytometer gives signals particle by particle.)
The subject of the next assay is MCF-10A normal cells. In words: Cytotoxicity using the MTT assay, MCF-10A. The format is cell-based. Conditions: Homo sapiens, read-out: IC50 ± SD, MCF-10A. In a few lines:
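Normal breast cells run in MTT viability assay. IC50 derived from dose–response curve; values are mean ± SD of three independent triplicate experiments (n = 3).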

Assay [3] has as its system MCF-7 cells. Kind of assay: DNA content-flow cytometry cell cycle analysis. The format is cell-based. Conditions: MCF-7, treated at IC50, 48 h; control 29.12%.
In assay [4] the test system is MCF-7 cells. Kind of assay: Autophagy evaluation using acridine orange flow cytometry. Format: cell-based. Conditions: MCF-7, 48 h, control 32.8 × 10^3.
For assay [5], the system named is MCF-7 cells. In words: Wound-healing assay. The format is cell-based.
Assay [6] deals with Solid Ehrlich carcinoma (SEC). In words: In vivo antitumor activity in SEC-bearing mice. Conditions: 5 mg/kg I.P.; for tumor weight: n = 6, SEC control 198.5 ± 10.6; for tumor volume: n = 6, SEC control 274.8 ± 16.6. More on the design: species or system Swiss albino mice.
The mark [7] stands for this setting: Homo sapiens, MCF7, 48 h, read-out: IC50 ± SD, MCF7, MCF7, MTT, 48 h, n = 3.
The mark [8] stands for this setting: Homo sapiens, HepG2, 48 h, read-out: IC50 ± SD, HepG2, HepG2, MTT, 48 h, n = 3.
The mark [9] stands for this setting: read-out: IC50 ± SD, HepG2, HepG2, MTT, 48 h, n = 3.

Where “and” joins values, the source holds several entries; their conditions need not be identical. Equal values may be shown once. Read-outs that look alike come from different tables or passages of the source.

Sequence of PIM-1 kinase (P11309 whole entry): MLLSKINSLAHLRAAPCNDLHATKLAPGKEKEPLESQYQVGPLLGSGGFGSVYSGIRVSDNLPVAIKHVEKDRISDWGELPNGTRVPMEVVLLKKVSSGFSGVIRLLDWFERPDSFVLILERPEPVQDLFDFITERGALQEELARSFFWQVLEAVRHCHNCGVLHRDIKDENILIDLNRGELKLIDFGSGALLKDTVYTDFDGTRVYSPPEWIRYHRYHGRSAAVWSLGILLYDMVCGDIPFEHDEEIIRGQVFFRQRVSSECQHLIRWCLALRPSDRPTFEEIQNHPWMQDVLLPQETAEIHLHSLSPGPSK

For orientation: inhibition means the relative decrease from the control value, in per cent. For the molecule `Cc1cc(C)c(C#N)c(OCC(=O)NCc2ccccc2)n1` [Compound 14, N-Benzyl-2-((3-cyano-4,6-dimethylpyridin-2-yl)oxy)acetamide], the inhibition at 100 µM in assay [1] (Homo sapiens, MCF7, 48 h) is 48.8 ± 1.2%; in the assay with liver HepG2 cancer cells (Homo sapiens, HepG2, 48 h) it was 35.5 ± 1.1%.
Usually IC50 stands for the concentration that gives 50% inhibition. As to `Cc1cc(C)c(C#N)c(OCC(=O)N2CCCCC2)n1` [Compound 13, 4,6-Dimethyl-2-(2-oxo-2-(piperidin-1-yl)ethoxy)nicotinonitrile], the inhibition at 100 µM in [1] (Homo sapiens, MCF7, 48 h) turned out to be 64.6 ± 1.8%; in the assay on liver HepG2 cancer cells (Homo sapiens, HepG2, 48 h), 56.4 ± 1.4%. Further, 0.0198 ± 0.0011 µM corresponded to half-maximal inhibition on PIM-1 kinase (IC50). Besides, on PIM-1 kinase, the “% of kinase inhibition, PIM-1 kinase” value is reported as 94.9 ± 2.9%.
For the molecule `CS(=O)(=O)CCNCc1ccc(-c2ccc3ncnc(Nc4ccc(OCc5cccc(F)c5)c(Cl)c4)c3c2)o1` [lapatinib], in the assay on MCF-7, the IC50 was 4.69 µM.
With `COC(=O)CNC(=O)COc1nc(C)cc(C)c1C#N` [Compound 11, Methyl (2-((3-Cyano-4,6-dimethylpyridin-2-yl)oxy)acetyl)glycinate], the inhibition at 100 µM was found to be 78.6 ± 2.3% in assay [1] (Homo sapiens, MCF7, 48 h) and 68.8 ± 1.6% in the assay with liver HepG2 cancer cells (Homo sapiens, HepG2, 48 h). In addition, the IC50 in assay [1] (setting [7]) is 0.73 ± 0.04 µM; on PIM-1 kinase it was 0.0423 ± 0.0011 µM. For the same molecule, the “% of kinase inhibition, PIM-1 kinase” value at PIM-1 kinase came out at 90.1 ± 2.7%.
Turning to `CCCCCSc1nnc(COc2nc(C)cc(C)c2C#N)o1` [Compound 6, 4,6-Dimethyl-2-((5-(pentylthio)-1,3,4-oxadiazol-2-yl)methoxy)nicotinonitrile], the inhibition at 100 µM is 78.2 ± 2.2% in [1] (Homo sapiens, MCF7, 48 h) and 79.2 ± 2.2% with liver HepG2 cancer cells (Homo sapiens, HepG2, 48 h). Moreover, the IC50 in the assay with liver HepG2 cancer cells (setting [8]) worked out at 5.27 µM; with liver HepG2 cancer cells (setting [9]), 6.64 ± 0.28 µM; at PIM-1 kinase, 0.0194 ± 0.0007 µM. In addition, on PIM-1 kinase, the “% of kinase inhibition, PIM-1 kinase” value amounted to 94.3 ± 1.3%.
With `CCOC(=O)CSc1nnc(COc2nc(C)cc(C)c2C#N)o1` [Compound 3, Ethyl 2-((5-(((3-Cyano-4,6-dimethylpyridin-2-yl)oxy)methyl)-1,3,4-oxadiazol-2-yl)thio)acetate], the inhibition at 100 µM in assay [1] (Homo sapiens, MCF7, 48 h) was determined as 55.1 ± 2.1%; in the assay on liver HepG2 cancer cells (Homo sapiens, HepG2, 48 h) it was 57.8 ± 1.9%.
For `Cc1cc(C)c(C#N)c(OCc2n[nH]c(=S)o2)n1` [Compound 2, 4,6-Dimethyl-2-((5-thioxo-4,5-dihydro-1,3,4-oxadiazol-2-yl)methoxy)nicotinonitrile] the same measures were 41.9 ± 1.9% and 43.5 ± 1.8%.
For `CC(=O)OC[C@H]1O[C@H](Sc2nnc(COc3nc(C)cc(C)c3C#N)o2)[C@H](OC(C)=O)[C@@H](OC(C)=O)[C@H]1OC(C)=O` [Compound 8, 2-((5-(2,3,4,6-Tetra-O-acetyl-α-D-galactopyranosylsulfanyl)-1,3,4-oxadiazol-2-yl)methoxy)-4,6-dimethylpyridine-3-carbonitrile] the same measures were 59.8 ± 1.7% and 57.8 ± 1.6%.
Turning to `C=CCSc1nnc(COc2nc(C)cc(C)c2C#N)o1` [Compound 5, 2-((5-(Allylthio)-1,3,4-oxadiazol-2-yl)methoxy)-4,6-dimethylnicotinonitrile], the inhibition at 100 µM in assay [1] (Homo sapiens, MCF7, 48 h) is 47 ± 1.4%; with liver HepG2 cancer cells (Homo sapiens, HepG2, 48 h), 69 ± 2.1%.
As for `Cc1cc(C)c(C#N)c(OCC(=O)N2CCOCC2)n1` [Compound 12, 4,6-Dimethyl-2-(2-morpholino-2-oxoethoxy)nicotinonitrile], in the assay on MCF-7 cells [2], the early apoptosis was found to be 23.18%. The “increase of apoptosis versus untreated control” value in the assay on MCF-7 cells [2] was 52.2 fold. In addition, in the assay on MCF-7 cells [2], the late apoptosis is listed as 10.25%. Moreover, the total apoptosis with MCF-7 cells [2] (untreated control 0.64%) turned out to be 33.43%. In addition, the half-maximal inhibitory concentration (IC50) in the assay with MCF-10A normal cells was found to be 52.9 ± 2.1 µM; in assay [1] (setting [7]) it was 0.5 µM; in assay [1] (read-out: IC50 ± SD, MCF7, MCF7, MTT, 48 h, n = 3), 0.51 ± 0.02 µM; with liver HepG2 cancer cells (setting [8]), 6.6 µM; in the assay with liver HepG2 cancer cells (setting [9]), 5.27 ± 0.2 µM; on PIM-1 kinase it was 0.0143 ± 0.0006 µM. The inhibition at 100 µM in assay [1] (Homo sapiens, MCF7, 48 h) stood at 84.2 ± 2.6%; in the assay with liver HepG2 cancer cells (Homo sapiens, HepG2, 48 h), 85.1 ± 2.1%. For the same molecule, the “S-phase cell population (%DIP S)” value in the assay with MCF-7 cells [3] stood at 36.02%. In addition, the autophagic cell death with MCF-7 cells [4] is on record as 87.6 × 10^3 cells. Moreover, the “% of kinase inhibition, PIM-1 kinase” value on PIM-1 kinase stood at 97.5 ± 1.3%. This molecule showed a wound closure in the assay with MCF-7 cells [5] (MCF-7, after 48 h of treatment, control 95.6%) of 71.8%. Also, in the assay with MCF-7 cells [5] (MCF-7, time 72 h), the “average L of migration” value was 0.32 mm. Moreover, in the assay with MCF-7 cells [5] (MCF-7, time 72 h, Cont.MCF-7 95.55), the “% closure” value was determined as 71.85%. Moreover, the migrated cell area in the assay on MCF-7 cells [5] (MCF-7, time 72 h, total area 0.225) came out at 0.161. In addition, in assay [6], the tumor weight was 72.8 mg and 72.8 ± 1.74 mg. In assay [6], the tumor volume was 159.2 mm^3 and 159.2 ± 10.1 mm^3. In addition, the “tumor inhibition ratio (TIR %)” value in [6] (n = 6, TIR % = C – T/C × 100) was 42.1% and 42.1 ± 1.0%.
As for `Cc1cc(C)c(C#N)c(OCc2nnc(SCc3ccccc3)o2)n1` [Compound 4, 2-((5-(Benzylthio)-1,3,4-oxadiazol-2-yl)methoxy)-4,6-dimethylnicotinonitrile], the inhibition at 100 µM in assay [1] (Homo sapiens, MCF7, 48 h) is 72.1 ± 2.9%; with liver HepG2 cancer cells (Homo sapiens, HepG2, 48 h) it was 75.8 ± 2.3%.
For `COc1cccc2c1C(=O)c1c(O)c3c(c(O)c1C2=O)C[C@@](O)(C(=O)CO)C[C@@H]3O[C@H]1C[C@H](N)[C@H](O)[C@H](C)O1` [doxorubicin, reference compound], the results for the IC50 (in the assay with MCF-10A normal cells; in assay [1] (setting [7]); in the assay with liver HepG2 cancer cells (setting [8])) were 15.8 ± 0.63 µM, 2.14 ± 0.1 µM and 2.48 ± 0.1 µM, respectively. In addition, the inhibition at 100 µM was found to be 90.2 ± 2.1% in assay [1] (Homo sapiens, MCF7, 48 h) and 79.1 ± 2.3% in the assay on liver HepG2 cancer cells (Homo sapiens, HepG2, 48 h). Moreover, in assay [6], the tumor weight was found to be 63.4 mg. The tumor volume in assay [6] is 112.3 mm^3.
